pKi: −log10 of the molar value. Calls of active or inactive are those of the source. The calls are words filed in the database; no cut-off is given here. Non-standard residues stand in square brackets, D forms with d. Residues, ends and D or L forms follow the SMILES beside them. Arg(Me) = CNC(=N)NCCC[C@H](N)C(=O)O; d4Pal = N[C@H](Cc1ccncc1)C(=O)O; azaGly = NNC(=O)O
Experiments:
[1] = test system: Rattus norvegicus; experiment: Suppression of testosterone in plasma of Sprague-Dawley rat at 2 nmol/h, sc measured after 6 days by radioimmunoassay; format: functional
Outline: (§1)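 9-week-old male CD(SD)IGS or Copenhagen rats (5/group) given peptide in distilled water by subcutaneous dorsal ALZET osmotic pump (2 mM, 0.001 mL/h) for 6 days; water-pump controls. Plasma (aprotinin/EDTA) testosterone measured by RIA on 0.05 mL. Values below detection limit (0.04 ng/mL) set to 0.04; results expressed as percent of control.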

[2] = target: T1, KiSS-1 receptor (Homo sapiens, UniProt Q969F8); experiment: Agonist activity at recombinant human KISS1R expressed in CHO cells assessed as intracellular calcium mobilization incubated for 30 mins at 37 degC and 30 mins at room temperature by Fluo-4 NW staining-based FLIPR assay relative to Metastin (45 to 54); format: functional, cell-based
T1 sequence (Q969F8 whole entry): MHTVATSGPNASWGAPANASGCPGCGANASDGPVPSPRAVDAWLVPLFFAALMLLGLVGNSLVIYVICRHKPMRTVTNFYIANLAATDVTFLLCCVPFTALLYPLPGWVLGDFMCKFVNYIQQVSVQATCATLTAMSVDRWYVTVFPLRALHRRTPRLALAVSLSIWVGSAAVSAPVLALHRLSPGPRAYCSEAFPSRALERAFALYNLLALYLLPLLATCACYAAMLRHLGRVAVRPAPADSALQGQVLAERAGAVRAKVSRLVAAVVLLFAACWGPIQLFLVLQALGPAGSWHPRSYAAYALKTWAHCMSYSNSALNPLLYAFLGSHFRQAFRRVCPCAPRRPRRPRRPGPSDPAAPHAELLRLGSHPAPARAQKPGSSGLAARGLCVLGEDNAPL
Outline: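 CHO cells stably expressing human KISS1R seeded at 15,000 cells/well, cultured 24 h, then loaded with Fluo-4 Direct in HBSS with 4 mM probenecid and 0.1% BSA (30 min 37 °C, 30 min room temperature). Compounds from 10 µM DMSO stocks diluted in sample buffer and added. Fluorescence read for 2 min at 2 s intervals. Peak counts give agonist activity. EC50 expressed as ratio to metastin(45-54).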

[3] = Metabolic stability in mouse serum assessed as compound remaining at 0.1 mM after 1 hr by HPLC analysis; format: ADME; details: read-out: Stability
Outline: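 Pooled mouse serum (45 µL) spiked with 5 µL of 1 mM aqueous peptide, giving 0.1 mM initial, and incubated at 37 °C. Aliquots taken at time 0 and after 1 h, quenched by boiling 3 min. Peptide quantified by HPLC peak area. Percent remaining relative to time 0; three independent experiments.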

[4] = target: KiSS-1 receptor (Rattus norvegicus, UniProt Q924U1); experiment: Binding affinity to rat KISS1R
Sequence of KiSS-1 receptor (Rattus norvegicus, UniProt Q924U1) (Q924U1 whole entry): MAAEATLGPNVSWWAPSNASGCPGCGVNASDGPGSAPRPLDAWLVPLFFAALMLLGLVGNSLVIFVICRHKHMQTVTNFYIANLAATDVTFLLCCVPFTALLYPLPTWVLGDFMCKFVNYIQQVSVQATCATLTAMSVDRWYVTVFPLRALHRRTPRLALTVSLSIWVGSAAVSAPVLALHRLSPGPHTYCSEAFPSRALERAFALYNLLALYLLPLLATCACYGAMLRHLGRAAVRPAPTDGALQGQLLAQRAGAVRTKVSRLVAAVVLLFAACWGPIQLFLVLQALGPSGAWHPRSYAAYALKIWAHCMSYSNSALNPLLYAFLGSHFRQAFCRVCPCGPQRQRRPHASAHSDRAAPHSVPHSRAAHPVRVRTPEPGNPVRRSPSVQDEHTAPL

[5] = target: T1, KiSS-1 receptor; experiment: Binding affinity to human KISS1R expressed in CHO cell membranes
[6] = test system: Rattus norvegicus; experiment: Suppression of testosterone in plasma of rat at 1 nmol/h, sc measured after 13 days by radioimmunoassay; format: functional, organism-based
Outline: (§2)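 Male rats given peptide continuously at 1 nmol/h. Plasma testosterone measured after 6 and 13 days; detection limit 0.04 ng/mL.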

[7] = test system: Rattus norvegicus; experiment: Suppression of testosterone in plasma of rat at 1 nmol/h, sc measured after 6 days by radioimmunoassay; format: functional, organism-based; outline: as §2
[8] = Bioavailability in Sprague-Dawley rat at 1 mg/kg, sc; format: ADME, organism-based; details: in vivo
[9] = Plasma concentration in Copenhagen rat at 2 nmol/h, sc measured after 6 days by radioimmunoassay; format: ADME, organism-based
[10] = test system: Rattus norvegicus; experiment: Suppression of testosterone in plasma of Copenhagen rat at 2 nmol/h, sc measured after 6 days by radioimmunoassay; format: functional, organism-based; outline: as §1
[11] = test system: Rattus norvegicus; experiment: Induction of ovulation in immature Wistar rats assessed as increase in number of oocytes at 30 to 100 nmol/kg administered dorsally by stereomicroscopy; format: functional, organism-based
Outline: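 23-day-old female Wistar rats primed subcutaneously with eCG 10 IU/animal. Two days later, saline-dissolved agents injected dorsally at 30 or 100 nmol/kg (5 rats/group; saline control 6; hCG 10 IU positive control). Animals killed 24–25 h later. Oöcytes retrieved from oviducal ampulla under stereomicroscopy, or by flushing oviduct and uterus with saline, and counted.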

| Compound | Activity [1] | fold change (FC) [2] | remaining at 1 h, 100 µM [3] [%] | pKi [4] | pKi [5] | Activity [6] | Activity [7] | bioavailability [8] [%] | concentration at 144 h [9] [nM] | Activity [10] | Activity [11] |
| --- | --- | --- | --- | --- | --- | --- | --- | --- | --- | --- | --- |
| CNC(=N)NCCC[C@H](NC(=O)[C@H](CC(C)C)NC(=O)CNC(=O)[C@H](Cc1ccccc1)NC(=O)[C@H](CO)NC(=O)[C@H](CC(N)=O)NC(=O)[C@H](Cc1c[nH]c2ccccc12)NC(=O)[C@H](CC(N)=O)NC(=O)[C@H](N)Cc1ccc(O)cc1)C(=O)N[C@@H](Cc1ccccc1)C(N)=O | Active | 0.93 |  |  |  |  |  |  |  |  |  |
| CNC(N)=NCCC[C@H](NC(=O)[C@H](CC(C)C)NC(=O)NNC(=O)[C@H](Cc1ccccc1)NC(=O)[C@H](CO)NC(=O)[C@H](CC(N)=O)NC(=O)[C@@H](NC(=O)[C@@H](CC(N)=O)NC(=O)[C@H](N)Cc1ccc(O)cc1)[C@@H](C)O)C(=O)N[C@@H](Cc1ccccc1)C(N)=O |  |  | 65.8 | 9.60 | 9.54 |  |  |  |  |  |  |
| CCNC(=O)[C@@H]1CCCN1C(=O)[C@H](CCCNC(=N)N)NC(=O)[C@H](CC(C)C)NC(=O)[C@@H](CC(C)C)NC(=O)[C@H](Cc1ccc(O)cc1)NC(=O)[C@H](CO)NC(=O)[C@H](Cc1c[nH]c2ccccc12)NC(=O)[C@H](Cc1c[nH]cn1)NC(=O)[C@@H]1CCC(=O)N1 |  |  |  |  |  | Active |  |  |  |  |  |
| CNC(N)=NCCC[C@H](NC(=O)[C@H](CC(C)C)NC(=O)NNC(=O)[C@H](Cc1ccccc1)NC(=O)[C@H](CO)NC(=O)[C@H](CC(N)=O)NC(=O)[C@H](Cc1ccccc1)NC(=O)[C@@H](CC(N)=O)NC(=O)[C@H](N)Cc1ccc(O)cc1)C(=O)N[C@@H](Cc1ccccc1)C(N)=O (H-[dY][dN]FNSF[azaGly]L[Arg(Me)]F-NH2) |  |  | 24.7 | 9.92 | 9.92 |  |  |  |  |  |  |
| CNC(=N)NCCC[C@H](NC(=O)[C@H](CC(C)C)NC(=O)NNC(=O)[C@H](Cc1ccccc1)NC(=O)[C@H](CO)NC(=O)[C@H](CC(N)=O)NC(=O)[C@H](Cc1c[nH]c2ccccc12)NC(=O)[C@H](N)Cc1ccc(O)cc1)C(=O)N[C@@H](Cc1ccccc1)C(N)=O (H-[dY]WNSF[azaGly]L[Arg(Me)]F-NH2) |  | 2.4 | 43.4 | 10.23 | 10.36 |  |  |  |  |  |  |
| CNC(=N)NCCC[C@H](NC(=O)[C@H](CC(C)C)NC(=O)NNC(=O)[C@H](Cc1ccccc1)NC(=O)[C@H](CO)NC(=O)[C@H](CC(N)=O)NC(=O)[C@@H](Cc1ccncc1)NC(=O)[C@H](N)Cc1ccc(O)cc1)C(=O)N[C@@H](Cc1ccccc1)C(N)=O [KISS1-305] (H-[dY][d4Pal]NSF[azaGly]L[Arg(Me)]F-NH2) | 0.04 ng/mL | 4.8 | 54.9 | 10.00 | 10.05 | Active | Active | 40.4 | 0.95 | Active | Active |

Reference: ChEMBL document CHEMBL3085624, “Design, synthesis, and biological evaluation of novel investigational nonapeptide KISS1R agonists with testosterone-suppressive activity” (J Med Chem, 2013)
